One experiment has as its target Histone deacetylase. The experiment can be described thus: Inhibition of HDAC in human HeLa cell nuclear extract using Boc-Lys (Ac)-AMC as substrate after 60 mins by fluorometric analysis. The experiment is classed as cell-based.
The next experiment relates to HCT-116. The experiment can be described thus: Antiproliferative activity against human HCT116 cells at 25 uM after 48 hrs by MTT assay. The experiment is classed as functional, cell-based. In outline: (§1)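 Single-point screen at 25 µM in HCT116, SW620 and LOVO cells. Cells seeded at 10^4 cells/ml in DMEM + 10% FBS and left to adhere overnight at 37 °C, 5% CO2. MTT read 48 h after dosing with 0.1% DMSO as the negative control. Inhibition % = (1 − OD treated/OD control) × 100; mean ± SD of three measurements.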
For orientation: Tetrazolium assays rely on reduction of a dye to a coloured formazan, in cell work by metabolically active cells.

The test system of another experiment is SW-620. The experiment can be described thus: Antiproliferative activity against human SW620 cells at 25 uM after 48 hrs by MTT assay. The experiment is classed as functional, cell-based. In outline:
as §1

The subject of experiment [1] is LoVo. The experiment can be described thus: Antiproliferative activity against human LoVo cells at 25 uM after 48 hrs by MTT assay. The experiment is classed as functional, cell-based. Put shortly:
as §1

Experiment [2] in a line: Antiproliferative activity against human HCT116 cells assessed as cell viability after 48 hrs by MTT assay. The experiment is classed as functional, cell-based, HCT-116. The following applies: Homo sapiens, HCT-116, 48 h.
Experiment [3] in a line: Antiproliferative activity against human SW620 cells assessed as cell viability after 48 hrs by MTT assay. The experiment is classed as functional, cell-based. To be noted: SW-620, 48 h.
The subject of experiment [4] is LoVo. The experiment can be described thus: Antiproliferative activity against human LoVo cells assessed as cell viability after 48 hrs by MTT assay. The experiment is classed as functional, cell-based.
The next experiment concerns SW480. The experiment can be described thus: Antiproliferative activity against human SW480 cells assessed as cell viability after 48 hrs by MTT assay. The experiment is classed as functional, cell-based. To be noted: SW480, 48 h.
The next experiment concerns the target Histone deacetylase 1 (Homo sapiens, UniProt Q13547). The experiment in a line: Inhibition of recombinant human HDAC1 using Boc-Lys (Ac)-AMC as substrate after 60 mins by fluorometric analysis.
The target of experiment [5] is T1, Protein deacetylase HDAC6 (Homo sapiens, UniProt Q9UBN7).
T1 sequence (Q9UBN7 whole entry): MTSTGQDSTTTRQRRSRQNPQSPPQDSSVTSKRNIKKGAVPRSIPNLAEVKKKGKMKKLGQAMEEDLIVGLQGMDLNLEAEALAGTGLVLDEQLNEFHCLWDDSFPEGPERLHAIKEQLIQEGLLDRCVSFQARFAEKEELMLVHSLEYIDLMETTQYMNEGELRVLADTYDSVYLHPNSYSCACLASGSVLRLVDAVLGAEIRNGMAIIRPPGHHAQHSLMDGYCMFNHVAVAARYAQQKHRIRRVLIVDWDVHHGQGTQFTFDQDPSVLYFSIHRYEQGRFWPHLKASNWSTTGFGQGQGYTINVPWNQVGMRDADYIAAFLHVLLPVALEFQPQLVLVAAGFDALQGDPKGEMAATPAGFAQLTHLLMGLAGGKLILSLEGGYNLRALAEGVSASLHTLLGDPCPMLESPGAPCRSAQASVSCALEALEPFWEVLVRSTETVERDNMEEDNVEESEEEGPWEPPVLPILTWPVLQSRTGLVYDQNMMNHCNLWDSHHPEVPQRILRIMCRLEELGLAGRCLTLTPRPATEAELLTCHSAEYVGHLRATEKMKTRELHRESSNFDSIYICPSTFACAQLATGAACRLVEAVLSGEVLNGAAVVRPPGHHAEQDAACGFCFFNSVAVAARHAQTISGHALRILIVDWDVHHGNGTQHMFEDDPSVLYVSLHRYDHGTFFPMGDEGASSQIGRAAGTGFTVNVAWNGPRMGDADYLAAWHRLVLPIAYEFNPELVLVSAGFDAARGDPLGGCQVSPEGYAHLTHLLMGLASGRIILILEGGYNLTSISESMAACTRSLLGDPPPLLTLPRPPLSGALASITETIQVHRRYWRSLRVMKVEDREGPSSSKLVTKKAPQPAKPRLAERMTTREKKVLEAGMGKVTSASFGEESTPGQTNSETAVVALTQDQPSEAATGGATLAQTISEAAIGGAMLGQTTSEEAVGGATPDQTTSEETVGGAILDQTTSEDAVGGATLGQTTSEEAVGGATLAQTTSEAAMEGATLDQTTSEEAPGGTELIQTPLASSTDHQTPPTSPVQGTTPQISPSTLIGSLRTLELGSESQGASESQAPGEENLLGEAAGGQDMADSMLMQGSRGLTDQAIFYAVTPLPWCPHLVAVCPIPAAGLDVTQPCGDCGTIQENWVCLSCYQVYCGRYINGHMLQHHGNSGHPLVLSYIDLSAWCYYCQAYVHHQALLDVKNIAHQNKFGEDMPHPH
The experiment in a line: Inhibition of recombinant human HDAC6 using Boc-Lys (Ac)-AMC as substrate after 60 mins by fluorometric analysis.

For the next experiment, the target named is T2, Histone deacetylase 8 (Homo sapiens, UniProt Q9BY41).
T2 sequence (Q9BY41 whole entry): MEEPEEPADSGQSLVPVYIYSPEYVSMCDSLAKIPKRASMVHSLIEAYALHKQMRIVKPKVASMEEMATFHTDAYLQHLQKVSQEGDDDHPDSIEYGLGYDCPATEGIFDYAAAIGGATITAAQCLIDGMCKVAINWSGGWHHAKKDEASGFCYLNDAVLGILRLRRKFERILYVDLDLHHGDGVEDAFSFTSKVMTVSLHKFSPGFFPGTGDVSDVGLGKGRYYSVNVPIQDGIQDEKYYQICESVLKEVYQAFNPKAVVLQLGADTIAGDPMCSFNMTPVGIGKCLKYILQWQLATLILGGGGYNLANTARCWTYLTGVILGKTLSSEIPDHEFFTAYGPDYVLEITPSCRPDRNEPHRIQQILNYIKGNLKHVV
The experiment can be described thus: Inhibition of recombinant human HDAC8 using Boc-Lys (Ac)-AMC as substrate after 60 mins by fluorometric analysis.

Data on 22 compounds can be found in ChEMBL document CHEMBL3745678, “Novel β-Carboline/Hydroxamic Acid Hybrids Targeting Both Histone Deacetylase and DNA Display High Anticancer Activity via Regulation of the p53 Signaling Pathway” (J Med Chem, 2015).

The source made the active and inactive calls. The rule behind the calls is not given here.

One may read the IC50 as the point on the concentration scale where inhibition reaches its midpoint.

Sequence of Histone deacetylase 1 (Q13547 whole entry): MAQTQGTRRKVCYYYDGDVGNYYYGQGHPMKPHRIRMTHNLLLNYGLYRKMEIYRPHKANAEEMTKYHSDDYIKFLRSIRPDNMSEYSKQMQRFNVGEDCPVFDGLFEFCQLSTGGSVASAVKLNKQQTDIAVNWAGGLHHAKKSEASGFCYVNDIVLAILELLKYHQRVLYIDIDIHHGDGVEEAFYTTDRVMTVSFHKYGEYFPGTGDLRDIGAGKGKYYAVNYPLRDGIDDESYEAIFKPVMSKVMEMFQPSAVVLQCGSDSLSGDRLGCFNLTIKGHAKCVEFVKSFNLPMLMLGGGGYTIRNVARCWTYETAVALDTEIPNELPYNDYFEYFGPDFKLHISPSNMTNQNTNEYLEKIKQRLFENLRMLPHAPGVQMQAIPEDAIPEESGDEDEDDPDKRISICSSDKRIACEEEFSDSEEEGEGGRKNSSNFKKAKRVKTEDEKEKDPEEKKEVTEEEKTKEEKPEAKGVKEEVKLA

`O=C(CCCCNC(=O)c1cc2c(cn1)[nH]c1ccccc12)NO` returned a 50% inhibitory concentration (IC50) at Histone deacetylase of 1.43 µM. Further, the outcome in the experiment with HCT-116, with SW-620 and in the experiment with LoVo [1] was inactive.

In the case of `Cc1nc(C(=O)NCCC(=O)NO)cc2c1[nH]c1ccccc12`, on Histone deacetylase, the IC50 was determined as 2.45 µM. The outcome in the experiment with HCT-116, in the experiment with SW-620 and in the experiment with LoVo [1] was inactive.

In the case of `COc1ccc(-c2nc(C(=O)NCC(=O)NO)cc3c2[nH]c2ccccc23)cc1`, the 50% inhibitory concentration (IC50) against Histone deacetylase is 3.02 µM; in [2] it was over 12.5 µM; in experiment [3], 6.92 µM; with LoVo [4] it was over 12.5 µM; with SW480, 10.5 µM. The result in the experiment with HCT-116, in the experiment with SW-620 and in the experiment on LoVo [1] was Active.

On Histone deacetylase, `O=C(CNC(=O)c1cc2c(cn1)[nH]c1ccccc12)NO` registered a concentration for half-maximal inhibition (IC50) of 6.17 µM. The outcome with HCT-116, in the experiment on SW-620 and with LoVo [1] was inactive.

With `COc1ccc(-c2nc(NC(=O)NCCCCC(=O)NO)cc3c4ccccc4n(C)c23)cc1`, the IC50 on Histone deacetylase worked out at 0.86 µM; in experiment [2] it was 3.87 µM; in [3] it was 5.09 µM; with LoVo [4], 6.24 µM; in the experiment with SW480, 5.8 µM.

In turn, `Cc1nc(C(=O)NCC(=O)NO)cc2c1[nH]c1ccccc12` displayed a half-inhibitory concentration (IC50) on Histone deacetylase of 5.37 µM. In addition, the result in the experiment on HCT-116, in the experiment on SW-620 and with LoVo [1] was inactive.

Regarding `O=C(CCCCCNC(=O)c1cc2c(cn1)[nH]c1ccccc12)NO`, on Histone deacetylase, the IC50 was found to be 1.81 µM. The outcome with HCT-116, in the experiment with SW-620 and in the experiment with LoVo [1] was inactive.

Consider `O=C(CCNC(=O)c1cc2c(cn1)[nH]c1ccccc12)NO`, for which, on Histone deacetylase, the IC50 was determined as 3.23 µM. Moreover, the result with HCT-116, in the experiment with SW-620 and in the experiment on LoVo [1] was inactive.

As to `COc1ccc(-c2nc(NC(=O)NCCCCCC(=O)NO)cc3c4ccccc4n(C)c23)cc1`, the IC50 against Histone deacetylase was 1.05 µM; in [2] it was 8.76 µM; in experiment [3] it was 9.53 µM; with LoVo [4], over 12.5 µM; in the experiment on SW480, over 12.5 µM.

As for `COc1ccc(-c2nc(C(=O)NCCCCC(=O)NO)cc3c2[nH]c2ccccc23)cc1`, the IC50 on Histone deacetylase amounted to 0.81 µM; in experiment [2], 3.35 µM; in [3], 2.53 µM; with LoVo [4], 5.28 µM; in the experiment with SW480 it was 4.43 µM. The result in the experiment with HCT-116, in the experiment with SW-620 and with LoVo [1] was Active.

As to `COc1ccc(-c2nc(NC(=O)NCCC(=O)NO)cc3c4ccccc4n(C)c23)cc1`, the IC50 against Histone deacetylase stood at 1.33 µM; in [2] it was 4.27 µM; in [3] it was 5.02 µM; in the experiment with LoVo [4], 5.66 µM; in the experiment on SW480, 4.4 µM.

With `COc1ccc(-c2nc(NC(=O)NCC(=O)NO)cc3c2[nH]c2ccccc23)cc1`, the 50% inhibitory concentration (IC50) against Histone deacetylase came to 2.24 µM; in experiment [2], 8.52 µM; in [3], 7.12 µM; in the experiment on LoVo [4] it was 9.36 µM; in the experiment with SW480, 10.1 µM.

With `COc1ccc(-c2nc(C(=O)NCCC(=O)NO)cc3c2[nH]c2ccccc23)cc1`, the IC50 against Histone deacetylase was 1.31 µM; in [2], 8.64 µM; in [3], 6.73 µM; in the experiment on LoVo [4], 9.01 µM; with SW480, 11.2 µM. The result with HCT-116, in the experiment with SW-620 and with LoVo [1] was Active.

In the case of `COc1ccc(-c2nc(NC(=O)NCC(=O)NO)cc3c4ccccc4n(C)c23)cc1`, the IC50 was 3.16 µM against Histone deacetylase; 9.3 µM in experiment [2]; 8.36 µM in [3]; over 12.5 µM in the experiment with LoVo [4]; 9.81 µM in the experiment on SW480.

On Histone deacetylase, `O=C(CCCNC(=O)c1cc2c(cn1)[nH]c1ccccc12)NO` displayed an IC50 of 1.56 µM. Moreover, the result in the experiment with HCT-116, in the experiment with SW-620 and with LoVo [1] was inactive.

Turning to `COc1ccc(-c2nc(C(=O)NCCCCCC(=O)NO)cc3c2[nH]c2ccccc23)cc1`, the IC50 against Histone deacetylase is 1.17 µM; in experiment [2] it was 7.16 µM; in experiment [3] it was 8.06 µM; in the experiment with LoVo [4], 7.9 µM; in the experiment with SW480, 9.83 µM. Besides, the outcome in the experiment with HCT-116, in the experiment on SW-620 and in the experiment with LoVo [1] was Active.

As to `COc1ccc(-c2nc(NC(=O)NCCCCCC(=O)NO)cc3c2[nH]c2ccccc23)cc1`, the 50% inhibitory concentration (IC50) on Histone deacetylase was 0.82 µM; in experiment [2] it was 4.84 µM; in [3] it was 6.25 µM; with LoVo [4], 7.34 µM; in the experiment on SW480, 5.09 µM.

`Cc1nc(C(=O)NCCCC(=O)NO)cc2c1[nH]c1ccccc12` came in with an IC50 on Histone deacetylase of 1.21 µM. Also, the result in the experiment on HCT-116, in the experiment on SW-620 and in the experiment with LoVo [1] was inactive.

In the case of `Cc1nc(C(=O)NCCCCC(=O)NO)cc2c1[nH]c1ccccc12`, the half-maximal inhibitory concentration (IC50) at Histone deacetylase came out at 1.26 µM. For the same compound, the result with HCT-116, with SW-620 and in the experiment with LoVo [1] was inactive.

For the compound `COc1ccc(-c2nc(NC(=O)NCCC(=O)NO)cc3c2[nH]c2ccccc23)cc1`, the IC50 worked out at 0.43 µM on Histone deacetylase; 3.08 µM in [2]; 2.69 µM in experiment [3]; 3.61 µM with LoVo [4]; 3.11 µM in the experiment with SW480; 0.11 µM on Histone deacetylase 1. Moreover, the 50% inhibitory concentration (IC50) in [5] was determined as 0.36 µM; at Histone deacetylase 8 it was 0.43 µM.

Take `Cc1nc(C(=O)NCCCCCC(=O)NO)cc2c1[nH]c1ccccc12`: the concentration for half-maximal inhibition (IC50) against Histone deacetylase is 1.43 µM. The outcome with HCT-116, in the experiment on SW-620 and in the experiment with LoVo [1] was inactive.

As to `COc1ccc(-c2nc(NC(=O)NCCCCC(=O)NO)cc3c2[nH]c2ccccc23)cc1`, the half-inhibitory concentration (IC50) amounted to 0.35 µM against Histone deacetylase; 0.99 µM in experiment [2]; 2.02 µM in experiment [3]; 2.17 µM with LoVo [4]; 1.73 µM in the experiment on SW480; 0.079 µM on Histone deacetylase 1. Further, the concentration for half-maximal inhibition (IC50) in experiment [5] was determined as 0.093 µM; on Histone deacetylase 8, 0.2 µM.
